High-throughput results as filed in PubChem.
An excerpt weighted towards active compounds, which were near 3% of everything screened.
DDE Tn6 FP inh = inhibitors of Tn6 peptide binding to fibrin DD(E), primary screen, biochemical, fluorescence polarization, human fibrin, Tn6 probe; Fibrin DD(E) TRITC-Tn6 fluorescence polarization displacement; inhibition, % at 8.3 µM; 0.21% of 370,000 active; AID 720509, 2013;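 active means inhibition above a per-campaign cutoff: mean of compounds within control limits plus 3 SD, cut at about 15% in these data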
PLC-beta3 inh = human PLC-beta3 inhibitors, primary screen, biochemical, fluorescence. inhibition, % at 12.2 µM. 1-phosphatidylinositol 4,5-bisphosphate phosphodiesterase beta-3 (Homo sapiens), Q01970. 0.18% of 370,000 active. Purified PLC-beta3, fluorogenic substrate. AID 720704, 2013; in the data active means inhibition above about 11%
PLC-gamma1 inh = PLC-gamma1 enzyme inhibitors, primary screen, biochemical, fluorescence, purified enzyme; 1-phosphatidylinositol 4,5-bisphosphate phosphodiesterase gamma-1 (Homo sapiens), P19174; fluorogenic substrate; inhibition, % at 12.2 µM; 0.84% of 370,000 active; AID 720700, 2013
Target sequence (P19174 whole entry, looked up): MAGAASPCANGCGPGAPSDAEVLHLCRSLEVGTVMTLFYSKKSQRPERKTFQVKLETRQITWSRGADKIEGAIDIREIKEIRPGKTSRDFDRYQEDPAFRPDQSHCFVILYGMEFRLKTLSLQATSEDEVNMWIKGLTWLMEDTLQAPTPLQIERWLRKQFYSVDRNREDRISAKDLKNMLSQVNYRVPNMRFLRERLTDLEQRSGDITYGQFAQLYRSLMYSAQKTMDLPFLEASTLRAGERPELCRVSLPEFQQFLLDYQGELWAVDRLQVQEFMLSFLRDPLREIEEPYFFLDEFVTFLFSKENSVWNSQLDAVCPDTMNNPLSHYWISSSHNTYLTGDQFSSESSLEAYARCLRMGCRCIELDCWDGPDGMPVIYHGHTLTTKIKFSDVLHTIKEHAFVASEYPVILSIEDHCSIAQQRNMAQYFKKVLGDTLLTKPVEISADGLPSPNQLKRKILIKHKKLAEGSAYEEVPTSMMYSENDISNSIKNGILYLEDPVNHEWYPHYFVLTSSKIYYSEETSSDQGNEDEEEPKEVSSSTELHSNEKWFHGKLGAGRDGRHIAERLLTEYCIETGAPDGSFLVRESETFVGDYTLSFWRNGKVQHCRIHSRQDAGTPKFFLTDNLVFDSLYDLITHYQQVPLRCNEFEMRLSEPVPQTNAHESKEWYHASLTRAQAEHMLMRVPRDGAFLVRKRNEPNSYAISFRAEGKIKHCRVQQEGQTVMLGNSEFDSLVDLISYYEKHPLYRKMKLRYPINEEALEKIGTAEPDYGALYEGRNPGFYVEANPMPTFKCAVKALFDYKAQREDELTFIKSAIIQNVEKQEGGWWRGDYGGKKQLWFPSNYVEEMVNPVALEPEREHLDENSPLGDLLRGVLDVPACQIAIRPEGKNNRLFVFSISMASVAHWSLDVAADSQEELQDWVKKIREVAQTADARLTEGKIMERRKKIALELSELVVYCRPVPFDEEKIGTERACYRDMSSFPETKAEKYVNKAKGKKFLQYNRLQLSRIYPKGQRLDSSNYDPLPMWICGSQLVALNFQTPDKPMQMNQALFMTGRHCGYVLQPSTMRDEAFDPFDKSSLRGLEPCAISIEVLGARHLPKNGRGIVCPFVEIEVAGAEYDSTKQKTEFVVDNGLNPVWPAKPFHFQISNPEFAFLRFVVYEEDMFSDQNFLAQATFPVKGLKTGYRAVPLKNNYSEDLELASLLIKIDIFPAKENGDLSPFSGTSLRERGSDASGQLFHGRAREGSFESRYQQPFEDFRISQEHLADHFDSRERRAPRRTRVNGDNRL
KLK7 zymogen act = proKLK7 zymogen activators, primary screen, biochemical, fluorescence intensity; Kallikrein-7 (Homo sapiens), P49862; purified proKLK7, EDANS-DABCYL substrate fluorescence; 100% is mature enzyme control, 0% vehicle; activation, % at 7 µM; 0.9% of 370,000 active; AID 652039, 2013;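 active means activation above the mean of all tested compounds plus 3 SD, computed per campaign excluding outliers beyond control limits, cut at about 13% in these data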
NRP1-CendR mod = modulators of CendR peptide binding to NRP-1, primary screen, biochemical, fluorescence polarization, uHTS; Neuropilin-1 (Homo sapiens), O14786; FAM-RPARPAR peptide binding to NRP-1; inhibition, % at 25 µM; 0.85% of 360,000 active; AID 602438, 2012;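 active means inhibition or corrected inhibition above about 18%, plus a signal ratio from 0.5 to 1.5, limit read from the data, passing the limit was not always enough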
DDE Tn7 FP inh = inhibitors of Tn7 peptide binding to fibrin DD(E), primary screen, biochemical, fluorescence polarization, human fibrin, Tn7 probe | Fibrinogen beta chain (Homo sapiens), P02675 | FP displacement of FITC-Tn7 peptide from fibrin DD(E); 0% = median of compound wells per plate | inhibition, % at 8.3 µM | 0.13% of 370,000 active;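 active means inhibition above the mean of compounds falling within the control limits plus 3 SD of them, cut at about 14% in these data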
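Assay system: Fibrin-DD(E) protein isolated from polymerized human fibrin clots; read-out basis: percent inhibition; medium: Tris/NaCl/CaCl2 buffer, pH 7.8; signal: FP measurement; incubation: 10 min plus 3 h, room temperature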
PLCg1 ctr = PLC-gamma1 enzyme inhibitors, counter-screen for PLC-beta3 inhibitor project, biochemical, fluorescence; shares compounds with PLC-gamma1 inh; purified PLC-gamma1, fluorogenic substrate; inhibition, % at 12.3 µM; 3.1% of 3,300 active; AID 743258, 2014
PLCb3 confirm = PLC-beta3 inhibitor confirmation, biochemical, fluorescence, purified enzyme | fluorogenic substrate fluorescence | inhibition, % at 12.3 µM | shares compounds with PLC-gamma1 inh | 1% of 3,300 active | AID 743261, 2014; in the data active means inhibition above about 11%
Numbers stand for hits. Unless noted, no stated cut-off is given here; in the data, active means inhibition above about 9.5%; inactive means the rest.

O=C(COC(=O)c1n[nH]c2ccccc12)Nc1ccccc1 was read as DDE Tn6 FP inh inactive, PLC-beta3 inh inactive, PLC-gamma1 inh inactive, KLK7 zymogen act inactive, NRP1-CendR mod inactive and DDE Tn7 FP inh inactive.
For COC(=O)c1cccc(NC(=O)CN2CCN(c3ccc(OC)cc3)CC2)c1 the results were DDE Tn6 FP inh inactive, PLC-beta3 inh inactive, PLC-gamma1 inh 13, KLK7 zymogen act inactive, NRP1-CendR mod inactive, DDE Tn7 FP inh inactive, PLCg1 ctr inactive and PLCb3 confirm inactive.
`CCC(NC(=O)NC1CCCCC1)c1ccccc1` (configuration not stated) gave DDE Tn6 FP inh inactive, PLC-beta3 inh 11.7, PLC-gamma1 inh 9.5, KLK7 zymogen act inactive, NRP1-CendR mod inactive, DDE Tn7 FP inh inactive, PLCg1 ctr inactive and PLCb3 confirm inactive.
For COP(=O)(O)C(C)NC(=O)OCc1ccccc1 (configuration not stated) the results were DDE Tn6 FP inh inactive, PLC-beta3 inh inactive, PLC-gamma1 inh inactive, KLK7 zymogen act inactive and DDE Tn7 FP inh inactive.
For CCOC(=O)c1ccccc1NC(=O)C1CC(=O)N(C(C)(C)C)C1 (configuration not stated) the results were DDE Tn6 FP inh inactive, PLC-beta3 inh inactive, PLC-gamma1 inh inactive, KLK7 zymogen act inactive, NRP1-CendR mod inactive and DDE Tn7 FP inh inactive.
N#CCOc1nc(N2CCOCC2)nc(N2CCOCC2)n1 was read as DDE Tn6 FP inh inactive, PLC-beta3 inh inactive, PLC-gamma1 inh 10.0, KLK7 zymogen act inactive, NRP1-CendR mod inactive, DDE Tn7 FP inh inactive, PLCg1 ctr inactive and PLCb3 confirm inactive.
Screening Cc1ccc(NC=C(S(=O)(=O)c2ccccc2)S(=O)(=O)c2ccccc2)c(C)c1 returned DDE Tn6 FP inh inactive, PLC-beta3 inh inactive, PLC-gamma1 inh 13, KLK7 zymogen act inactive, NRP1-CendR mod inactive, DDE Tn7 FP inh inactive, PLCg1 ctr inactive and PLCb3 confirm inactive.
Screening COc1ccc(C(C(=O)N(C)C2CCCC2)N(Cc2ccc(F)cc2)C(=O)c2csc3ccc(Cl)cc23)cc1OC (configuration not stated) returned DDE Tn6 FP inh inactive, PLC-beta3 inh inactive, PLC-gamma1 inh inactive, KLK7 zymogen act inactive and DDE Tn7 FP inh inactive.
O=C(N/N=C/c1ccc(O)cc1)c1[nH]c2ccc(Br)cc2c1-c1ccccc1 was read as DDE Tn6 FP inh inactive, PLC-beta3 inh inactive, PLC-gamma1 inh inactive, KLK7 zymogen act inactive, NRP1-CendR mod inactive and DDE Tn7 FP inh inactive.
`O=C([C@@H]1C[C@H]1c1ccccc1)N1CC[C@H]2[C@H](CCCN2Cc2ccccc2)C1` gave DDE Tn6 FP inh inactive, PLC-beta3 inh inactive, PLC-gamma1 inh inactive, KLK7 zymogen act inactive and DDE Tn7 FP inh inactive.
COc1ccc(CNC(=O)C2CCN(S(=O)(=O)c3cccc4nsnc34)CC2)cc1 was read as DDE Tn6 FP inh inactive, PLC-beta3 inh inactive, PLC-gamma1 inh 11, KLK7 zymogen act inactive, NRP1-CendR mod inactive, DDE Tn7 FP inh inactive, PLCg1 ctr inactive and PLCb3 confirm inactive.
Cc1ccc(CCN2CC(C(=O)NCc3cccnc3)CC2=O)cc1 (configuration not stated) was read as DDE Tn6 FP inh inactive, PLC-beta3 inh inactive, PLC-gamma1 inh 12, KLK7 zymogen act inactive, NRP1-CendR mod inactive, DDE Tn7 FP inh inactive, PLCg1 ctr inactive and PLCb3 confirm inactive.
COC(=O)COc1ccc(S(=O)(=O)NCc2ccco2)cc1Cl was read as DDE Tn6 FP inh inactive, PLC-beta3 inh inactive, PLC-gamma1 inh 11, KLK7 zymogen act inactive, NRP1-CendR mod inactive, DDE Tn7 FP inh inactive, PLCg1 ctr inactive and PLCb3 confirm inactive.
For CCOC(=O)C1NC(=O)CC1c1ccccc1 (configuration not stated) the results were DDE Tn6 FP inh inactive, PLC-beta3 inh inactive, PLC-gamma1 inh 11, KLK7 zymogen act inactive, NRP1-CendR mod inactive, DDE Tn7 FP inh inactive, PLCg1 ctr inactive and PLCb3 confirm inactive.
For COC(=O)[C@]12C[C@H](CC(=O)NCc3cccc4ccccc34)C(=O)N(Cc3ccco3)C1=C[C@H](C1CCCC1)O[C@@H]2C the results were DDE Tn6 FP inh inactive, PLC-beta3 inh inactive, PLC-gamma1 inh inactive, KLK7 zymogen act inactive and DDE Tn7 FP inh inactive.
O=S1(=O)c2c(cccc2N2CCC[C@H]2CO)O[C@@H]2CCN1C2 was read as DDE Tn6 FP inh inactive, PLC-beta3 inh inactive, PLC-gamma1 inh inactive, KLK7 zymogen act inactive and DDE Tn7 FP inh inactive.
For CC(C)(C)C1CCC(=O)N(CCSc2ccccc2)CC1 (configuration not stated) the results were DDE Tn6 FP inh inactive, PLC-beta3 inh inactive, PLC-gamma1 inh 12.7, KLK7 zymogen act inactive, NRP1-CendR mod inactive, DDE Tn7 FP inh inactive, PLCg1 ctr inactive and PLCb3 confirm inactive.
`Cc1cccc(OCC(=O)OCC(=O)N2CCCc3ccccc32)c1C` gave DDE Tn6 FP inh inactive, PLC-beta3 inh inactive, PLC-gamma1 inh 11, KLK7 zymogen act inactive, NRP1-CendR mod inactive, DDE Tn7 FP inh inactive, PLCg1 ctr inactive and PLCb3 confirm inactive.
`CC(C)CNC(=O)c1cc([N+](=O)[O-])ccc1N1CCOCC1` gave DDE Tn6 FP inh inactive, PLC-beta3 inh inactive, PLC-gamma1 inh 10.5, KLK7 zymogen act inactive, NRP1-CendR mod inactive, DDE Tn7 FP inh inactive, PLCg1 ctr inactive and PLCb3 confirm inactive.
Screening COc1cccc(CN2CCNC(=O)C2CC(=O)NC2CCCCC2)c1OC (configuration not stated) returned DDE Tn6 FP inh inactive, PLC-beta3 inh inactive, PLC-gamma1 inh inactive, KLK7 zymogen act inactive, NRP1-CendR mod inactive and DDE Tn7 FP inh inactive.
CCN1/C(=C2\SC(=S)N(Cc3ccccc3)C2=O)Sc2ccccc21 was read as DDE Tn6 FP inh inactive, PLC-beta3 inh inactive, PLC-gamma1 inh inactive, KLK7 zymogen act inactive, NRP1-CendR mod inactive and DDE Tn7 FP inh inactive.
Screening Nn1c(SCC(=O)NC2CCCCC2)nnc1-c1cc(-c2ccc(Cl)cc2)n[nH]1 returned DDE Tn6 FP inh inactive, PLC-beta3 inh inactive, PLC-gamma1 inh inactive, KLK7 zymogen act inactive and DDE Tn7 FP inh inactive.
`O=C1CCCc2c1cc(C(=O)O)c(=O)n2-c1ccccc1` gave DDE Tn6 FP inh inactive, PLC-beta3 inh inactive, PLC-gamma1 inh inactive, KLK7 zymogen act inactive, NRP1-CendR mod inactive and DDE Tn7 FP inh inactive.
